Measured values of several laboratories.

| Compound | target or system | assay | system | conditions | endpoint | result |
| --- | --- | --- | --- | --- | --- | --- |
| C[C@@H]1[C@H](O)[C@@H](C)/C=C/C=C/C=C/C=C/C=C/C=C/C=C/[C@H](O[C@@H]2O[C@H](C)[C@@H](O)[C@H](N)[C@@H]2O)C[C@@H]2O[C@](O)(C[C@@H](O)C[C@@H](O)[C@H](O)CC[C@@H](O)C[C@@H](O)CC(=O)O[C@H]1C)C[C@H](O)[C@H]2C(=O)O | Lodderomyces parapsilosis | microbial growth, broth dilution | ATCC22019 | 24 h | MIC | 2 µg/mL |
| O=C(O)CO/N=c1\cc2n(-c3ccc(Cl)cc3)c3ccccc3nc-2cc1Nc1ccc(Cl)cc1 | Neisseria gonorrhoeae | microbial growth | ATCC49226 |  | MIC | 1.88 µM |
| C[C@@H]1CC[C@@H]([C@](O)(CNCc2ccc(F)cc2)COCc2ccc(F)cc2)[C@H](OCc2ccc(F)cc2)C1 | MDA-MB-231 | cell growth or viability, MTT |  | 10 µM, 72 h | inhibition | 88.9% |
| COC1=CC(=O)c2ccccc2C1=O | Lodderomyces parapsilosis | microbial growth, broth dilution | ATCC22019 | 24 h | MIC | 6.25 µg/mL |
| C[C@@H]1CC[C@@H]([C@](C)(O)CNCc2cccc3ccccc23)[C@H](OCc2ccccc2)C1 | MDA-MB-231 | cell growth or viability, MTT |  | 30 µM, 72 h | inhibition | 61% |
| CC(=NNC(=O)COc1ccc2c(C)c(Cc3ccccc3)c(=O)oc2c1C)c1ccc(Br)cc1 | MDA-MB-231 | cell growth or viability, MTT |  | 500 µg/mL | viability | 19.9% |
| CO/N=c1\cc2n(-c3ccc(Cl)cc3)c3ccccc3nc-2cc1Nc1ccc(Cl)cc1 | Neisseria gonorrhoeae | microbial growth | ATCC49226 |  | MIC | 0.94 µM |
| CCc1c(C)c2ccc(OCC=Cc3ccccc3)c(C)c2oc1=O | MDA-MB-231 | cell growth or viability, MTT |  | 500 µg/mL | viability | 13% |
| C=CCO/N=c1\cc2n(-c3ccc(Cl)cc3)c3ccccc3nc-2cc1Nc1ccc(Cl)cc1 | Neisseria gonorrhoeae | microbial growth | ATCC49226 |  | MIC | 15 µM |
| COc1ccc(CNC[C@](O)(COCc2ccc(F)cc2)[C@@H]2CC[C@@H](C)C[C@H]2OCc2ccc(F)cc2)cc1 | MDA-MB-231 | cell growth or viability, MTT |  | 30 µM, 72 h | inhibition | 99.4% |
| Cc1c(Cc2ccccc2)c(=O)oc2c(C)c(OCC(=O)NN=Cc3ccccc3)ccc12 | MDA-MB-231 | cell growth or viability, MTT |  | 125 µg/mL | viability | 8.96% |
| C[C@@H]1CC[C@@H]([C@](O)(CNCc2cccc3ccccc23)COCc2ccccc2)[C@H](OCc2ccccc2)C1 | MDA-MB-231 | cell growth or viability, MTT |  | 10 µM, 72 h | inhibition | 96.8% |
| O/N=c1\cc2n(-c3ccc(Cl)cc3)c3ccccc3nc-2cc1Nc1ccc(Cl)cc1 | Neisseria gonorrhoeae | microbial growth | ATCC49226 |  | MIC | 0.03 µM |
| Cc1c(Cc2ccccc2)c(=O)oc2c(C)c(OCC(=O)NN=Cc3ccc([N+](=O)[O-])cc3)ccc12 | MDA-MB-231 | cell growth or viability, MTT |  | 500 µg/mL | viability | 14.4% |
| COc1ccc(COC[C@@](O)(CNCc2ccccc2)[C@@H]2CC[C@@H](C)C[C@H]2OCc2ccc(OC)cc2)cc1 | MDA-MB-231 | cell growth or viability, MTT |  | 10 µM, 72 h | inhibition | 99.5% |
